Kir21 block = blocks the mouse Kir2.1 inward-rectifier potassium channel. P35561. 310,000 compounds, 0.85% hits. B-score at 10 µM. AID 1672. HEK293-Kir2.1, FluxOR thallium flux fluorescence; active compounds read low;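 active = fluorescence ratio B-score at or below minus 3 SD of library scores, with starting-brightness B-score within 2 SD, cut at about -4.2 in these data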;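 note: channel flux triggered by added potassium and thallium sulfate stimulus; B-score of peak minus minimum fluorescence over baseline after thallium stimulus; more negative B-score means stronger Kir2.1 block with less thallium influx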
hERG rescue = compounds protecting human hERG from proarrhythmic drug block | Q12809 | CHO-hERG, FluxOR thallium flux, dofetilide IC70 present | activation (rescue from dofetilide block), less the hit threshold, % at 10 µM | 310,000 compounds, 0.51% hits | AID 1511;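 active = activation above the mean of controls blocked by dofetilide plus 5 SD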;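 note: thallium influx through hERG after potassium depolarization seen as dye fluorescence rise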
KCNK3 inh = human KCNK3 channel inhibition, primary screen. O14649. 340,000 compounds, 0.84% hits. B-score at 10 µM. AID 602410. CHO-KCNK3 thallium flux, FluxOR fluorescence; active compounds read low;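 active = B-score under library mean minus 4 SD, starting fluorescence ratio at most library mean plus 5 SD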;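 note: more negative B-score means stronger inhibition of thallium flux through KCNK3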
KCNQ1 pot = potentiators or activators of human KCNQ1 potassium channel. P51787. CHO-K1 KCNQ1, thallium flux FluxOR fluorescence; active compounds read high. B-score at 10 µM. 310,000 compounds, 0.35% hits. AID 2648;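 active = fluorescence ratio B-score, a plate-corrected score, at least three library SD, with initial intensity B-score within 5 SD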
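System: CHO-K1 cells stably expressing KCNQ1 / Medium: assay buffer for compound exposure, DMSO matched across wells / Reagent: thallium- and potassium-containing depolarizing buffer / Compound: one concentration, matched DMSO / Incubation: 20 min compound pretreatment at room temperature / Measured by: kinetic FluxOR fluorescence, 10 s baseline plus 110 s post-stimulus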
KCNK9 inh = inhibitors of human KCNK9 two-pore domain potassium channel; AID 488922; B-score at 10 µM; HEK293 KCNK9, FluxOR thallium flux fluorescence; active compounds read low; 310,000 compounds, 1.2% hits; Q9NPC2;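 active = ratio B-score over 3 SD below the library mean, with starting fluorescence within 5 SD of its mean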;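 note: negative B-score means less thallium flux so channel inhibition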
KCNQ1 inh = human KCNQ1 channel inhibition; P51787; CHO-K1 KCNQ1, FluxOR thallium flux fluorescence; active compounds read high; B-score at 10 µM; 310,000 compounds, 1.3% hits;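 active = compounds whose thallium flux B-score, printed positive for inhibition, exceeds three library SD while starting fluorescence stays within three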;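 note: channel opened by potassium depolarization with thallium stimulus after 20 min compound exposure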
KCNK3 confirm = human KCNK3 channel inhibition, confirmation assay; AID 651638; 2,400 compounds, 99% hits; CHO-KCNK3 thallium flux, FluxOR fluorescence; 0% buffer, 100% carvedilol maximal block; ratio percent of control, % at 10 µM; shares compounds with KCNK3 inh;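 active = ratio percent of control, averaged over triplicates, above buffer control mean plus 5 SD, cut at about 64% in these data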;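 note: ratio is the fluorescence rise from min to max over baseline after thallium stimulus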
KCNK3 uninduced = counter-screen for KCNK3 inhibitors: effect in non-induced cells; shares compounds with KCNK3 inh; non-induced KCNK3 parental cells, FluxOR thallium flux; active compounds read low; thallium flux ratio (lower = more inhibition) at 10 µM; 2,400 compounds, 40% hits;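 active = thallium flux ratio, averaged over three wells, more than 5 SD below the buffer control mean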;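 note: host cells are CHO cells without KCNK3 induction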
Of the large screens only hits and unclear results are named; the others gave an inactive call (follow-up assays come after a bar, where shown). An excerpt weighted towards active compounds, which were near 3.8% of everything screened.

Cc1[nH]c2ccccc2c1SCCNC(=O)c1ccc(Br)o1	KCNK3 inh -9 | KCNK3 confirm 97 | KCNK3 uninduced inactive
CCCC[C@@H]1CNCCN1CCc1cccc(F)c1	none
CCCCCCCCC(=O)NNC(=O)c1c(O)c2ccccc2n(CC)c1=O	none
O=C(NCCc1csc(-c2ccccc2)n1)c1ccc(Br)o1	KCNK3 inh -11 | KCNK3 confirm 92 | KCNK3 uninduced inactive
COc1cc(/C=C2\C(=O)ON=C2c2ccccc2)cc(Cl)c1O	Kir21 block -10, KCNK3 inh -8.9 | KCNK3 confirm 115 | KCNK3 uninduced 0.14
O=C(COc1ccc2ccccc2c1)NCC(=O)N/N=C/c1ccco1	none
CCSC1=N/C(=C\c2ccc(C(=O)O)cc2)C(=O)S1	none
CCOc1ccccc1NC(=O)CSCC(=O)Nc1ccccc1	none
Cc1ccc(S(=O)(=O)NCCC2=CCCCC2)cc1	none (no result: Kir21 block, hERG rescue, KCNQ1 pot, KCNK9 inh, KCNQ1 inh)
Cc1ccc(-c2onc(C)c2C)cc1S(=O)(=O)N1CCOc2ccccc21	KCNK3 inh -9.8 | KCNK3 confirm 126 | KCNK3 uninduced 0.15
COC(=O)C1=C(C(=O)OC)[C@@H]2N(Cc3ccccc3)c3ccccc3[C@@]23C[C@@H](C(=O)OC)N(C(C)=O)C3=N1	none
COc1ccc(CNc2nc(-c3ccccc3)nc3ccccc23)cc1OC	KCNK3 inh -17 | KCNK3 confirm 114 | KCNK3 uninduced 0.14
COc1cc(C(=O)NCC(=O)N/N=C/c2ccc(-c3ccc([N+](=O)[O-])cc3)o2)cc(OC)c1OC	KCNK3 inh -10 | KCNK3 confirm 95 | KCNK3 uninduced inactive
COC(=O)c1cc(=O)n(CCc2ccc(OC)cc2)c(=Nc2ccc(F)c(Cl)c2)s1	none
CCCCN=C1CC(C)(C)CC(=O)/C1=C(/O)CCC	KCNK3 inh -11 | KCNK3 confirm 100 | KCNK3 uninduced inactive
Cc1cc(C)cc(OCC(=O)Nc2ccccc2N2CCCCC2)c1	KCNK3 inh -10 | KCNK3 confirm 94 | KCNK3 uninduced inactive
CC(=O)c1cc(C(=O)Nc2ccc3ccccc3c2)c(C)o1	KCNK3 inh -11 | KCNK3 confirm 53 | KCNK3 uninduced inactive
Cc1ccc(S(=O)(=O)N2CCc3cc4c(cc3C2C)OCCCO4)cc1 (configuration not stated)	none
O=C(NCCSc1c[nH]c2ccccc12)c1ccc(Br)o1	KCNK3 inh -11, KCNK9 inh -7.9 | KCNK3 confirm 98 | KCNK3 uninduced inactive
CC(C)c1ccc(-c2noc(C3CCCN(C(=O)c4ccc(F)cc4F)C3)n2)cc1 (configuration not stated)	KCNK3 inh -9.8 | KCNK3 confirm 134 | KCNK3 uninduced 0.14
Cc1ccc(/C=N/Nc2nc(N3CCCCC3)nc(N3CCCCC3)n2)o1	none
O=C(c1ccc(COc2ccc(Cl)cc2)o1)N1CCN(Cc2ccc3c(c2)OCO3)CC1	KCNK3 inh -9.8 | KCNK3 confirm 146 | KCNK3 uninduced 0.11
COc1cccc(OC)c1OCC(O)CN1CCN(c2ccccc2F)CC1 (configuration not stated)	none
COc1ccc2[nH]cc(C(=O)NCCc3ccccc3)c(=O)c2c1	none
COc1ccc(NC(=O)c2cc3ccccc3cc2OC)cc1	KCNK3 inh -11 | KCNK3 confirm 112 | KCNK3 uninduced inactive
CCN1CCSc2ccc(C(=O)NCc3cc(Br)ccc3OC)cc21	KCNK9 inh -7 | KCNK3 confirm 92 | KCNK3 uninduced inactive
COC(=O)C1=C(C)NC(=S)NC1c1ccc(-c2cc(Cl)ccc2Cl)o1 (configuration not stated)	KCNK3 inh -8.9 | KCNK3 confirm 107 | KCNK3 uninduced inactive
CC(C1CC1)N(Cc1ccccc1)C(=S)Nc1ccccc1 (configuration not stated)	KCNK3 inh -12 | KCNK3 confirm 113 | KCNK3 uninduced inactive
O=c1ccc(C(F)(F)F)cn1Cc1cc(=O)n2ccsc2n1	none
O=C(OCCNc1nc(-c2ccccc2)nc2ccccc12)c1ccncc1	KCNK9 inh -7.3 | KCNK3 confirm 124 | KCNK3 uninduced 0.16
c1ccc(-c2nc(NCc3cccnc3)c3ccccc3n2)cc1	KCNK3 inh -9.2 | KCNK3 confirm 111 | KCNK3 uninduced 0.15
O=C(Nc1ccccc1N1CCN(c2ccccc2)CC1)c1ccccc1F	KCNK3 inh -9.7 | KCNK3 confirm 125 | KCNK3 uninduced 0.11
Cc1cc(C)cc(CC(CC(=O)Nc2ccc(Cl)cc2)C(=O)O)c1 (configuration not stated)	none
COc1ccc(C(=O)Nc2ccccc2Cc2ccccc2)c(OC)c1	none
CCC(C)(C)n1nnnc1C(c1ccccc1)N1CCc2ccccc2C1 (configuration not stated)	KCNK3 inh -9.4 | KCNK3 confirm 110 | KCNK3 uninduced inactive
CCOc1ccc(NC(=O)c2cc3ccccc3cc2OC)cc1	none
CN(CC(=O)NC(=O)Nc1ccccc1F)Cc1ccccc1F	none (no result: Kir21 block, hERG rescue, KCNQ1 pot, KCNK9 inh, KCNQ1 inh)
CCOC(=O)Cc1csc(NC(=O)COc2c(C)cccc2C)n1	KCNK3 inh -13 | KCNK3 confirm 93 | KCNK3 uninduced inactive
CCOC(=O)c1ccc([N+](=O)[O-])c(CS(=O)(=O)c2ccc(Cl)cc2)c1	none
Cc1ccc(C)c(CSCC(=O)NCc2cccs2)c1	KCNK3 inh -11 | KCNK3 confirm 84 | KCNK3 uninduced inactive
COC(=O)C1=C(C)N(Cc2ccccc2)C(=O)N[C@H]1c1cccc(F)c1	none
Cc1ccc(/C=C2/C(=O)ON=C2c2ccccc2)o1	Kir21 block -5.9, KCNK3 inh -10 | KCNK3 confirm 122 | KCNK3 uninduced inactive
Cc1c2cnn(CC(=O)NCc3ccccn3)c(=O)c2c(C)n1Cc1ccccc1	none
Cc1csc2c(N3CCC(C(=O)O)CC3)ncnc12	none
COc1ccc(C(=O)COc2ccccc2C(=O)Nc2ccccc2)cc1	KCNK3 inh -9.8 | KCNK3 confirm 108 | KCNK3 uninduced 0.16
CCC(NC(=O)C1(C)CC1(Br)Br)c1ccc(C)cc1 (configuration not stated)	none
CCOc1cc(/C=C2\C(=O)ON=C2c2ccccc2)cc(Br)c1O	Kir21 block -7.3, KCNK3 inh -8.8, KCNQ1 inh 6 | KCNK3 confirm 135 | KCNK3 uninduced 0.098
